The term ΔTm denotes the change in melting temperature against a reference sample. In general, IC50 refers to the concentration needed to halve the response being measured.

The target of experiment [1] is T1, Isocitrate lyase 1 (Mycobacterium tuberculosis (strain CDC 1551 / Oshkosh)) (UniProt P9WKK6).
T1 sequence (whole entry): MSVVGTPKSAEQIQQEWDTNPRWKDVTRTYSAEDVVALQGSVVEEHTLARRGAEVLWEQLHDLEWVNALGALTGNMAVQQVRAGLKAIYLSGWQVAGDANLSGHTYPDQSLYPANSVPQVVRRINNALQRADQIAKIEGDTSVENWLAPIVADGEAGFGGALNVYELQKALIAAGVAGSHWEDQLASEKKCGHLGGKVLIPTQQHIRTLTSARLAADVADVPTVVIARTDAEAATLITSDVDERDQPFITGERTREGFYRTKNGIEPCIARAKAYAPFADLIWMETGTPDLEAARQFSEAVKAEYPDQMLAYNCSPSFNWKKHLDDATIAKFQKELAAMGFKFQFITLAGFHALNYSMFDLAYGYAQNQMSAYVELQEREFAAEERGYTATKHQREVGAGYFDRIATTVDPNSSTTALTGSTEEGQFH
As to the kind of experiment: Binding affinity to Mycobacterium tuberculosis ICL1 expressed in Escherichia coli BL21(DE3) assessed as increase in melting temperature at 1 mM in presence of MgCl2 by SYPRO orange dye based fluorescence assay.

Experiment [2] has as its target T1, Isocitrate lyase 1 (Mycobacterium tuberculosis (strain CDC 1551 / Oshkosh)). As to the kind of experiment: Inhibition of Mycobacterium tuberculosis ICL1 expressed in Escherichia coli BL21(DE3) at 100 uM using DL-isocitrate as substrate incubated for 25 mins in presence of MgCl2 by 1H NMR method. Summed up:
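Direct 1H NMR time course at 500 MHz, 300 K, with excitation-sculpting water suppression. Sample: 190 nM ICL1, 1 mM DL-isocitrate, 5 mM MgCl2, 100 μM inhibitor, 50 mM Tris-D11 pH 7.5 in 90% H2O/10% D2O. Substrate consumption and product formation are tracked directly. Initial rates come from linear fits up to 20% turnover. Run in triplicate.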

Experiment [3] shares this target. As to the kind of experiment: Binding affinity to Mycobacterium tuberculosis ICL1 expressed in Escherichia coli BL21(DE3) assessed as melting temperature at 1 mM in presence of MgCl2 by SYPRO orange dye based fluorescence assay (reference value: 43 degC).
For experiment [4], the target named is T2, Isocitrate lyase 1 (Mycobacterium tuberculosis (strain CDC 1551 / Oshkosh), UniProt P9WKK6).
T2 sequence (P9WKK6 whole entry): T1 sequence (whole entry)
As to the kind of experiment: Inhibition of Mycobacterium tuberculosis ICL1.

The target of experiment [5] is T2, Isocitrate lyase 1. As to the kind of experiment: Inhibition of Mycobacterium tuberculosis ICL1 expressed in Escherichia coli BL21(DE3) using DL-isocitrate as substrate incubated for 25 mins in presence of MgCl2 by 1H NMR method. In outline:
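1H NMR assay at 500 MHz, 300 K, water-suppressed spectra recorded over time. Sample: 190 nM ICL1, 1 mM DL-isocitrate, 5 mM MgCl2, varying inhibitor concentrations, 50 mM Tris/Tris-D11 pH 7.5 in 90% H2O/10% D2O. Initial rates from linear fits up to 20% turnover; IC50 from a 3-parameter sigmoid fit. Triplicate measurements, errors given as SD.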

Active and inactive are the calls of the source. The rule behind the calls is not given here. Where a SMILES comes first, the peptide text is derived from it. The star is where a group is joined. Cbz = O=C(OCc1ccccc1)* Where only a bound is given, the exact number is not on record here.

As for `O=C(O)C1=CC=C(COc2ccc3ccc(=O)oc3c2)C1`, the thermal shift (ΔTm) in experiment [1] was over 0.5 °C. On to `COc1cc(OC)c(C(=O)COC(=O)c2oc3ccccc3c2C)c(OC)c1`, for which, in experiment [2], the inhibition entry was “inactive”. As for `CCCCCCc1cc(C(=O)Cc2cc3ccccc3o2)c(O)cc1O`, in experiment [2], the inhibition result was “inactive”. The same measure, in the same setting: the entry for `COc1ccc2oc(C(=O)OCC(=O)c3ccc(C)s3)c(C)c2c1` is “inactive”. Regarding `COC(=O)/C=C/C(=O)c1ccc(OC)cc1`, the Tm in experiment [3] amounted to 37.6 °C. Moreover, the half-maximal inhibitory concentration (IC50) at Isocitrate lyase 1 [4] was found to be 30.9 µM; at Isocitrate lyase 1 [5], 250 µM. The inhibition result in experiment [2] was “inactive”.

Regarding `CCOC(=O)c1cc2cc(CC(=O)c3ccc(OC)cc3O)ccc2o1`, the inhibition entry in experiment [2] is “inactive”. Consider `CC(Oc1ccc2c3c(c(=O)oc2c1)CCC3)C(=O)NCC1CCC(C(=O)O)CC1` (stereo not given), for which the shift in melting temperature (ΔTm) in experiment [1] is over 0.5 °C. On to `CCCc1cc(C(=O)Cc2cc3ccccc3o2)c(O)cc1OC`, for which the inhibition result in experiment [2] was “inactive”. Turning to `COc1ccc(O)c(C(=O)CC(=O)c2ccccc2)c1`, the ΔTm in experiment [1] is over 0.5 °C. Take `Cc1ccc(C(=O)CC(=O)c2ccco2)c(O)c1`: the thermal shift (ΔTm) in experiment [1] was over 0.5 °C.

On to `CCCCc1cc(C(=O)Cc2cc3ccccc3o2)c(O)cc1O`, for which the inhibition entry in experiment [2] is “inactive”. With `CC(C)[C@H](NC(=O)COc1ccc(C(=O)COc2ccccc2)c(O)c1)C(=O)O`, in experiment [1], the shift in melting temperature (ΔTm) is over 0.5 °C. Still for that read-out and setting: next, `COc1ccc(CC(=O)Nc2ccc(O)cc2C(=O)O)cc1`: over 0.5 °C. Take `CCc1cc(C(=O)Cc2cc3ccccc3o2)c(O)cc1OC`: the inhibition result in experiment [2] was “inactive”. On to `Nc1ccc(C(=O)CC(=O)Nc2cc(C(=O)O)cc(C(=O)O)c2)cc1`, for which, in experiment [1], the ΔTm was over 0.5 °C. Still for that read-out and setting: next, `O=C(COc1ccccc1Br)c1ccc(O)cc1O`: over 0.5 °C; `CC(C)C(NC(=O)OCc1ccccc1)C(=O)NCC(=O)NC(Cc1c[nH]c2ccccc12)C(=O)O` (stereo not drawn) (Cbz-Val-Gly-Trp-OH; configuration not given here): over 0.5 °C. As to `O=C(O)CNC(=O)c1ccc(NC(=O)/C(=C/c2ccccc2)NC(=O)c2ccccc2)cc1`, the ΔTm in experiment [1] was over 0.5 °C.

For `COc1ccc(OCC(=O)c2c(O)cc(O)cc2O)cc1`, the ΔTm in experiment [1] is over 0.5 °C. Consider `O=C(Cc1ccc2cccnc2c1)c1ccc(O)cc1O`, for which the ΔTm in experiment [1] is over 0.5 °C.

Regarding `C=C(CC(=O)O)C(=O)O` [ITACONATE], the Tm in experiment [3] amounted to 53.3 °C. Moreover, on Isocitrate lyase 1 [5], the concentration for half-maximal inhibition (IC50) was 29.4 µM. In addition, in experiment [2], the inhibition result was “Active”. `O=C(O)COc1ccc(C(=O)Cc2ccc3c(c2)OCCCO3)c(O)c1`: in experiment [1], the ΔTm is over 0.5 °C. `CCOC(=O)c1oc2ccc(CC(=O)c3c(C)cc(O)cc3O)cc2c1C`: in experiment [2], the inhibition entry was “inactive”.

As to `O=C(O)CC[N+](=O)[O-]`, the Tm in experiment [3] came out at 40.9 °C. Also, the 50% inhibitory concentration (IC50) on Isocitrate lyase 1 [5] was determined as 14.7 µM. Besides, the inhibition result in experiment [2] is “Active”. `NC(Cc1c[nH]c2ccccc12)C(=O)NCc1ccco1` (stereo not given): the shift in melting temperature (ΔTm) in experiment [1] was over 0.5 °C. In the case of `Nc1ccc([C@H](O)[C@@H](N)CO)cc1`, the ΔTm in experiment [1] is over 0.5 °C. The same measure, in the same setting: the figure for `CCCc1cc(C(=O)Cc2cc3ccccc3o2)c(O)cc1O` is over 0.5 °C.

As to `COc1ccc(C(=O)COC(=O)c2oc3ccc(OC)cc3c2C)c(OC)c1`, the inhibition result in experiment [2] is “inactive”. Consider `CCOC(=O)c1cc2cc(CC(=O)c3ccc(O)cc3O)ccc2o1`, for which, in experiment [1], the ΔTm was over 0.5 °C. The 50% inhibitory concentration (IC50) at Isocitrate lyase 1 [5] was over 100 µM. Moreover, the inhibition result in experiment [2] is “Active”. In the case of `CCOC(=O)c1ccc(CC(=O)c2oc3cc(O)ccc3c2C)o1`, the shift in melting temperature (ΔTm) in experiment [1] is over 0.5 °C. Further, on Isocitrate lyase 1 [5], the half-maximal inhibitory concentration (IC50) was over 100 µM. The inhibition entry in experiment [2] was “Active”. For the compound `O=C(O)C(=O)CBr` [BROMOPYRUVATE], the Tm in experiment [3] is 52.5 °C. For the same compound, the IC50 on Isocitrate lyase 1 [5] is 17.5 µM. In addition, the inhibition entry in experiment [2] was “Active”. Turning to `NC(CC(=O)O)c1cccnc1` (stereo not given), the thermal shift (ΔTm) in experiment [1] is over 0.5 °C.

Values taken from ChEMBL document CHEMBL4257464, “Development of NMR and thermal shift assays for the evaluation of Mycobacterium tuberculosis isocitrate lyase inhibitors” (Medchemcomm, 2017).
